From ChEMBL document CHEMBL1138034, “Structural studies on bioactive compounds. 40.(1) Synthesis and biological properties of fluoro-, methoxyl-, and amino-substituted 3-phenyl-4H-1-benzopyran-4-ones and a comparison of their antitumor activities with the activities of related 2-phenylbenzothiazoles” (J Med Chem, 2006) come the findings set out here.

The structures appear in SMILES notation. The source made the active and inactive calls. The rule behind the calls is not given here.

The subject of assay [1] is Panel NCI-60 (60 carcinoma cell lines). As to the kind of experiment: Antiproliferative activity against human NCI60 cell line. The assay is classed as functional.
Assay [2] has as its system MDA-MB-468. The assay is described as follows: Antiproliferative activity against human MDA-MB-468 cell line. The assay is classed as functional. The procedure, abridged:
(§1)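 Cells kept in RPMI 1640 with 2 mM L-glutamine and 10% fetal calf serum, 37 °C, 5% CO₂, passaged twice weekly. 5 × 10³ cells/well allowed 24 h to adhere, then exposed 72 h to compound at final 0.1 nM–100 µM (n = 8). MTT read-out: MTT 400 µg/mL for 4 h at 37 °C, formazan dissolved in DMSO/glycine buffer pH 10.5, absorbance 550 nm; GI50 derived.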

Another assay deals with MCF7. As to the kind of experiment: Antiproliferative activity against human MCF7 cell line. The assay is classed as functional. The procedure, abridged:
as §1

A further assay deals with HT-29. As to the kind of experiment: Antiproliferative activity against human HT29 cell line. The assay is classed as functional. The procedure, abridged:
as §1

The test system of the next assay is HCT-116. The assay is described as follows: Antiproliferative activity against human HCT116 cell line. In kind it is functional. The method, boiled down:
as §1

The test system of a further assay is MDA-MB-435. As to the kind of experiment: Antiproliferative activity against human MDA-MB-435 cell line expressing ARNT splice variant.
In assay [3] the test system is MDA-MB-468. As to the kind of experiment: Antiproliferative activity against human MDA-MB-468 cell line in presence of 10 nM TBDD. In kind it is functional. The procedure, abridged:
(§2)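 MDA-MB-468 cells, 5 × 10³/well, allowed 24 h to adhere, then co-exposed 72 h to isoflavone (final 0.1 nM–100 µM, n = 8) plus TBDD at final 10 nM (n = 4). Viability measured by MTT (400 µg/mL, 4 h, 37 °C), formazan dissolved in DMSO/glycine pH 10.5, absorbance 550 nm.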

In another assay the target is T1, Cytochrome P450 1A1 (Homo sapiens, UniProt P04798).
T1 sequence (P04798 whole entry): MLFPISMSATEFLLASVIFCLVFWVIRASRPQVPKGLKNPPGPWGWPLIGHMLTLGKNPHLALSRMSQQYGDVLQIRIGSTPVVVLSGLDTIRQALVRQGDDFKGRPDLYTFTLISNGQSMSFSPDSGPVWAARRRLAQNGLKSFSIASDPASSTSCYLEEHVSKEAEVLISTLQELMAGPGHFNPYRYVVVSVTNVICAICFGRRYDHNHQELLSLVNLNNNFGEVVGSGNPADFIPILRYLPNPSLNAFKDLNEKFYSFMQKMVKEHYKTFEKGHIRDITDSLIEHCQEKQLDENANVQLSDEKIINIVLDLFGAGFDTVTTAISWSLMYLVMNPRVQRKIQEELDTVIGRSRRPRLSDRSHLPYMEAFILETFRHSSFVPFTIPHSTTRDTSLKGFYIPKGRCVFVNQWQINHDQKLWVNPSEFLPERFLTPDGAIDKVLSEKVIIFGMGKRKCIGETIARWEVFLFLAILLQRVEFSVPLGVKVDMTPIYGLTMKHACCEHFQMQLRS
As to the kind of experiment: Inhibition of CYP1A1 by EROD assay. The assay is classed as ADME. The method, boiled down:
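EROD fluorometric assay. Recombinant CYP1A1 microsomes (0.1 mg/mL) in 100 mM Tris-HCl pH 7.4 with 50 µM MgCl₂ and 100 µM 7-ethoxyresorufin, with compound at 1, 10 or 100 µM. Preincubated 5 min at 37 °C, started with 500 µM NADPH, run 15 min at 37 °C, stopped with ice-cold acetonitrile. Resorufin read at ex 530/em 585 nm against a standard curve; no-microsome and DMSO controls.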

For assay [4], the system named is MDA-MB-468. As to the kind of experiment: Cytotoxicity against human MDA-MB-468 cell line at 3 uM in presence of TBDD. The assay is classed as functional, cell-based. The method, boiled down:
as §2

For the compound `O=c1c(-c2ccc(Cl)cc2)coc2ccccc12`, the GI50 in assay [1] turned out to be 50 µM.

In the case of `Nc1ccc(-c2coc3cc(F)ccc3c2=O)cc1`, the GI50 in the assay with MDA-MB-468 [2] was determined as 6.4 µM; in the assay on MCF7, 7.9 µM; in the assay with HT-29 it was 8.6 µM; in the assay on HCT-116, 7.2 µM; in assay [1], 50 µM.

Regarding `COc1ccc(-c2coc3cc(F)c(F)cc3c2=O)cc1OC`, the GI50 is 17.2 µM in the assay on MDA-MB-468 [2]; 41.5 µM in the assay on MCF7; 22.6 µM in the assay with HT-29; 39.7 µM in the assay with HCT-116; 50 µM in [1]; more than 30 µM with MDA-MB-435.

As to `Nc1ccc(-c2coc3ccccc3c2=O)cc1`, the GI50 in the assay with MDA-MB-468 [2] was 6 µM; with MCF7 it was 64.9 µM; in the assay with HT-29, 8.1 µM; in the assay with HCT-116, 17.3 µM; in assay [1], 50 µM.

For the compound `O=c1c(-c2ccc3c(c2)OCO3)coc2ccc(F)cc12`, the GI50 with MDA-MB-468 [2] amounted to 1.5 µM; with MCF7, 60 µM; in assay [1], 50 µM; in the assay with MDA-MB-468 [3], 2 µM.

In [1], `O=c1c(-c2cccc([N+](=O)[O-])c2)coc2ccccc12` gave a GI50 of 50 µM.

As for `Nc1ccc(-c2coc3ccc(F)cc3c2=O)cc1`, the GI50 in the assay with MDA-MB-468 [2] is 4.8 µM; in the assay on MCF7, 8.8 µM; in the assay on HT-29, 6.1 µM; in the assay on HCT-116 it was 8.5 µM; in [1], 50 µM.

`O=c1c(-c2ccc(Br)cc2)coc2ccccc12`: the GI50 in [1] is 50 µM.

As for `COc1ccc(-c2coc3c(F)cc(F)cc3c2=O)cc1OC`, the GI50 in the assay on MDA-MB-468 [2] is 6.3 µM; in the assay on MCF7 it was 46.7 µM; in the assay with HT-29, 7.2 µM; with HCT-116, 8.1 µM; in assay [1], 50 µM; in the assay on MDA-MB-435, more than 30 µM.

The compound `COc1ccc(-c2coc3ccc(F)cc3c2=O)cc1` registered a 50% growth inhibitory concentration (GI50) in assay [1] of 50 µM. For the same compound, on Cytochrome P450 1A1, the IC50 was less than 100 µM.

With `COc1ccc(-c2nc3cc(F)ccc3s2)cc1OC`, the GI50 in the assay on MDA-MB-468 [2] is less than 0.0001 µM; in the assay on MCF7, 0.008 µM; with HT-29, 2.6 µM; with HCT-116, 5.4 µM.

In the case of `COc1ccc(-c2coc3cc(F)ccc3c2=O)cc1OC`, the GI50 was 58.9 µM with MDA-MB-468 [2]; 90.6 µM in the assay with MCF7; 87 µM with HT-29; 80.2 µM in the assay with HCT-116; 50 µM in assay [1]; less than 1 µM in the assay on MDA-MB-468 [3]. At Cytochrome P450 1A1, the IC50 was less than 100 µM. The result in the assay on MDA-MB-468 [4] was Active.

Consider `Cc1cc(-c2nc3cc(F)ccc3s2)ccc1N`, for which the GI50 in the assay on MDA-MB-468 [2] is less than 0.0001 µM; in the assay on MCF7, less than 0.0001 µM; in the assay with HT-29, 63 µM; with HCT-116, 16 µM.

`COc1ccc(-c2coc3cc(F)ccc3c2=O)cc1`: the GI50 in the assay on MDA-MB-468 [2] is 9.9 µM; in the assay with MCF7 it was 43.8 µM; in the assay with HT-29, 17.6 µM; in the assay with HCT-116, 8.5 µM; in [1] it was 50 µM; in the assay with MDA-MB-435 it was more than 30 µM.

For `COc1ccc(-c2coc3ccc(F)cc3c2=O)cc1OC`, the concentration for 50% growth inhibition (GI50) in the assay with MDA-MB-468 [2] was 0.9 µM; in the assay on MCF7, 93.1 µM; in the assay on HT-29, 88.2 µM; in the assay with HCT-116, 65.3 µM; in assay [1], 50 µM; in the assay with MDA-MB-468 [3], less than 1 µM. In the assay on MDA-MB-435, this compound had a GI50 of more than 30 µM. The compound also returned an IC50 on Cytochrome P450 1A1 of less than 100 µM.

Take `COc1ccc(-c2coc3ccccc3c2=O)cc1OC`: the GI50 in the assay with MDA-MB-468 [2] is 66.5 µM; in the assay with MCF7 it was 88.1 µM; in the assay with HT-29, more than 100 µM; in the assay on HCT-116 it was more than 100 µM; in [1], 50 µM; in the assay on MDA-MB-468 [3] it was less than 1 µM.

With `COc1cccc(-c2coc3ccccc3c2=O)c1`, the GI50 was 29 µM in the assay on MDA-MB-468 [2]; more than 100 µM in the assay with MCF7; 88 µM in the assay on HT-29; more than 100 µM with HCT-116; 50 µM in [1]; less than 1 µM in the assay on MDA-MB-468 [3].

For the compound `COc1ccc(-c2coc3c(F)c(F)ccc3c2=O)cc1OC`, the GI50 in the assay with MDA-MB-468 [2] is 21.6 µM; in the assay with MCF7, 47.2 µM; with HT-29, 31.7 µM; in the assay with HCT-116, 26 µM; in assay [1] it was 50 µM; with MDA-MB-468 [3], less than 1 µM.

On to `COc1ccc(-c2coc3c(F)cccc3c2=O)cc1OC`, for which the GI50 is 41.9 µM in the assay with MDA-MB-468 [2]; 75.5 µM with MCF7; 88 µM in the assay on HT-29; 67.8 µM in the assay with HCT-116; 50 µM in assay [1]; less than 1 µM in the assay on MDA-MB-468 [3]. In the assay on MDA-MB-468 [4], the result was Active.
